Data: ChEMBL document CHEMBL5705905, “Pharmacological targeting of kinases MST1 and MST2 augments tissue repair and regeneration” (Sci Transl Med, 2016)
The source made the active and inactive calls. The calls are words filed in the database; no cut-off is given here.

Key:
[1] = molecular target: Mitogen-activated protein kinase 6 (Homo sapiens) (UniProt Q16659); experiment: Inhibition of ERK3 (unknown origin) assessed as remaining activity at 1 uM by Kinome scan method relative to control
[2] = molecular target: cAMP-dependent protein kinase catalytic subunit PRKX (Homo sapiens) (UniProt P51817); experiment: Inhibition of PRKX (unknown origin) assessed as remaining activity at 1 uM by Kinome scan method relative to control
cAMP-dependent protein kinase catalytic subunit PRKX (Homo sapiens), sequence (P51817 whole entry): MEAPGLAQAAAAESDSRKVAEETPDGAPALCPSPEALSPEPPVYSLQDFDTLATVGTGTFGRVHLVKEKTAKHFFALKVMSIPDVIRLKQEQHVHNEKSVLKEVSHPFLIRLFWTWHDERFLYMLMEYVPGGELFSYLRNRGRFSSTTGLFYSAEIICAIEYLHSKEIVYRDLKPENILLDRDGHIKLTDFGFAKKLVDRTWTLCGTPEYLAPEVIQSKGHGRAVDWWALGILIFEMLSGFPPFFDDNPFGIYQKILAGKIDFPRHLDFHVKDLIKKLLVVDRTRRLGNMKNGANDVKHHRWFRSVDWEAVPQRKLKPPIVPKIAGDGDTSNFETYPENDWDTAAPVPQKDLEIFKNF

[3] = molecular target: Insulin-like growth factor 1 receptor (Homo sapiens) (UniProt P08069); experiment: Inhibition of IGF1R (unknown origin) assessed as remaining activity at 1 uM by Kinome scan method relative to control
RAW264.7 = experiment: Inhibition of MST1/2 (unknown origin) in mouse RAW264.7 cells assessed as H2O2 stimulated MOB1 phosphorylation level at 1 to 3 uM by immunoblot analysis; type: cell-based; details: dose 1-3 µM
[4] = molecular target: Ribosomal protein S6 kinase alpha-2 (Homo sapiens) (UniProt Q15349); experiment: Inhibition of C-terminal kinase domain RSK3 (unknown origin) assessed as remaining activity at 1 uM by Kinome scan method relative to control
Procedure, shortened: (§1)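 Active-site-dependent competition-binding (KINOMEscan) panel of 468 kinases, test compound at 1 μM (from a 10 mM DMSO stock). Read-out is ctrl% = (test signal − positive control signal)/(negative control signal − positive control signal) × 100. DMSO is the negative control (100%) and a control compound is the positive control (0%). Lower ctrl% means tighter binding.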

[5] = molecular target: Calcium/calmodulin-dependent protein kinase type II subunit delta (Homo sapiens) (UniProt Q13557); experiment: Inhibition of CAMK2D (unknown origin) assessed as remaining activity at 1 uM by Kinome scan method relative to control
Procedure, shortened: (§2)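 Active-site-dependent competition-binding profiling (KINOMEscan) at 1 μM against a 468-kinase panel; compound supplied from a 10 mM DMSO stock. Read-out is ctrl% = (test signal − positive control signal)/(negative control signal − positive control signal) × 100. DMSO is the negative control (100%) and a control compound the positive control (0%). Lower ctrl% means tighter binding.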

[6] = molecular target: Calcium/calmodulin-dependent protein kinase type 1D (Homo sapiens) (UniProt Q8IU85); experiment: Inhibition of CAMK1D (unknown origin) assessed as remaining activity at 1 uM by Kinome scan method relative to control; procedure, shortened: as §2
[7] = molecular target: Leucine-rich repeat serine/threonine-protein kinase 2 (Homo sapiens) (UniProt Q5S007); experiment: Inhibition of LRRK2 (unknown origin) assessed as remaining activity at 1 uM by Kinome scan method relative to control
[8] = molecular target: Mitogen-activated protein kinase kinase kinase 6 (Homo sapiens) (UniProt O95382); experiment: Inhibition of ASK2 (unknown origin) assessed as remaining activity at 1 uM by Kinome scan method relative to control; procedure, shortened: as §1
Mitogen-activated protein kinase kinase kinase 6 (Homo sapiens), sequence (O95382 whole entry): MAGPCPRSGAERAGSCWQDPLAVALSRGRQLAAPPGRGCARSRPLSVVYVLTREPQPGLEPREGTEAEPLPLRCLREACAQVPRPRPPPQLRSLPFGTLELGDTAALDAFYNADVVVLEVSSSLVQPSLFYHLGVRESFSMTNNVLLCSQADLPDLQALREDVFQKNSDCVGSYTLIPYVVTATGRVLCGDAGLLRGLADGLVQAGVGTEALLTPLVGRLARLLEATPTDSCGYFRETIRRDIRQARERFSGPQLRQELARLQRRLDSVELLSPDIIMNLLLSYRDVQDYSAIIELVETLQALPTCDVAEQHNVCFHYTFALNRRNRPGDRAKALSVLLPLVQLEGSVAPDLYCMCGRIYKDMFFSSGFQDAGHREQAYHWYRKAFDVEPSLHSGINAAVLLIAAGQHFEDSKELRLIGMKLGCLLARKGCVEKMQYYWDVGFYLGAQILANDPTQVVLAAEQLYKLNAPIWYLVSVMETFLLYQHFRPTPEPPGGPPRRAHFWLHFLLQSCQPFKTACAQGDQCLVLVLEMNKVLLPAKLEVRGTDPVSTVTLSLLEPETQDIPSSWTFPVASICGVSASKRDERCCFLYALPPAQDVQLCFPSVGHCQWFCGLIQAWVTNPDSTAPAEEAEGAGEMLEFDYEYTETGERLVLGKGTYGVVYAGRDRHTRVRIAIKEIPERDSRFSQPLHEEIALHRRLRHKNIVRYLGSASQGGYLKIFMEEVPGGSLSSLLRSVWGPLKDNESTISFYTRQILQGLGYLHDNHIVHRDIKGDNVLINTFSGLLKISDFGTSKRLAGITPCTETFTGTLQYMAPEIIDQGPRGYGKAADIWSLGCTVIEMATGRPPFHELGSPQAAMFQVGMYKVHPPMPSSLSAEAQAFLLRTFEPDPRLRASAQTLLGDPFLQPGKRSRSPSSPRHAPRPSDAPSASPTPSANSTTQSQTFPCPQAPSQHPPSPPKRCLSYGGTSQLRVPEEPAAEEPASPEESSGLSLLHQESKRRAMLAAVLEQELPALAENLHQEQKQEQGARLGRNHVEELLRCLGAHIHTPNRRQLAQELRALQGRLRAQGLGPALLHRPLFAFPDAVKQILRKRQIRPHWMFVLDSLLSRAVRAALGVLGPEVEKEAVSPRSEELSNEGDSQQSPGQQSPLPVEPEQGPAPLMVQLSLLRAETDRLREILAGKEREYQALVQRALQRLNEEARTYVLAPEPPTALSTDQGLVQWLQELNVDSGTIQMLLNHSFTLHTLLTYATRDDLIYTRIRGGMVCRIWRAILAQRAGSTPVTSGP

[9] = molecular target: Cyclin-dependent kinase-like 1 (Homo sapiens) (UniProt Q00532); experiment: Inhibition of CDKL1 (unknown origin) assessed as remaining activity at 1 uM by Kinome scan method relative to control; procedure, shortened: as §2
Cyclin-dependent kinase-like 1 (Homo sapiens), sequence (Q00532 whole entry, the tested form may be a part): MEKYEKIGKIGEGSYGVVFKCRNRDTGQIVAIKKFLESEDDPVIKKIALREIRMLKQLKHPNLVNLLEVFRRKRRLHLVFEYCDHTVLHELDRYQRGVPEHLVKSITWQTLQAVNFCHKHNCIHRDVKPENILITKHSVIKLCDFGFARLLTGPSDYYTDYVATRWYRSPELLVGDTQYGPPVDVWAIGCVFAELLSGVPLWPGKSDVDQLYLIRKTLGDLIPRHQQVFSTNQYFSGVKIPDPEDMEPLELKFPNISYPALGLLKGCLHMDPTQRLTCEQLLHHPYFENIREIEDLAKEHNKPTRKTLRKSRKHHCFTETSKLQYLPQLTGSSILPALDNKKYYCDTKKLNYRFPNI

[10] = molecular target: Tyrosine-protein kinase JAK3 (Homo sapiens) (UniProt P52333); experiment: Inhibition of JAK3 JH1 domain (unknown origin) assessed as remaining activity at 1 uM by Kinome scan method relative to control
[11] = molecular target: Ribosomal protein S6 kinase alpha-3 (Homo sapiens) (UniProt P51812); experiment: Inhibition of C-terminal kinase domain RSK2 (unknown origin) assessed as remaining activity at 1 uM by Kinome scan method relative to control; procedure, shortened: as §1
Ribosomal protein S6 kinase alpha-3 (Homo sapiens), sequence (P51812 whole entry, the tested form may be a part): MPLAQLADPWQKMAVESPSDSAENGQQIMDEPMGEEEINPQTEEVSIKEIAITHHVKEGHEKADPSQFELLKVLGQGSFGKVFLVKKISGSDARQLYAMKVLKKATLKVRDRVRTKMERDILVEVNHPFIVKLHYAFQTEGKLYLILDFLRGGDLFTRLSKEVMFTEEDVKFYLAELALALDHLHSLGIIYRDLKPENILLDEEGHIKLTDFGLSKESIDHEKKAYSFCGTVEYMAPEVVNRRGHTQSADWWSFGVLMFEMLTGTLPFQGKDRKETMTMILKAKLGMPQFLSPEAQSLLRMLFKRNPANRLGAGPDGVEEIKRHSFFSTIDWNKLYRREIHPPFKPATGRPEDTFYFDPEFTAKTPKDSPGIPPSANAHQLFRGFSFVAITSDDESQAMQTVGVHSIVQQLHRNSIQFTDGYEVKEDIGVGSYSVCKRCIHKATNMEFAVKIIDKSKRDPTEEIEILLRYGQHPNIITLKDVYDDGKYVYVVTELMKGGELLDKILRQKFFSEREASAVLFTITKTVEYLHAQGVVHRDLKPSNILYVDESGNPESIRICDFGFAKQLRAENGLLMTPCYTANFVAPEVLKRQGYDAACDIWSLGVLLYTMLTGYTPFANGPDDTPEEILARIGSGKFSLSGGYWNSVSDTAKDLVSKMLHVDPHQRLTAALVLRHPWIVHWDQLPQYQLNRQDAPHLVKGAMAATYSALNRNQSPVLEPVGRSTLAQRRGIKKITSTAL

[12] = Acute toxicity in mouse assessed as increase in BrdU-positive cells at 1 mg/kg,ip administrated once a daily for 3 weeks by H and E staining based immunohistochemical analysis relative to control; type: organism-based, Liver; details: in vivo, 504 h
Procedure, shortened: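 Postnatal mice dosed from 10 days of age with vehicle or 1 mg/kg once per day for 21 days (3 weeks). Vehicle is 0.1% citric acid aqueous solution containing 20% Kolliphor HS 15. Liver sections stained with H&E and by IHC for CK19 and BrdU, with positive cells quantified (n = 3). Liver/body weight ratio recorded (n = 4). Values are means ± SD versus vehicle, Student's t test.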

[13] = molecular target: Serine/threonine-protein kinase Chk2 (Homo sapiens) (UniProt O96017); experiment: Inhibition of CHEK2 (unknown origin) assessed as remaining activity at 1 uM by Kinome scan method relative to control; procedure, shortened: as §2
Serine/threonine-protein kinase Chk2 (Homo sapiens), sequence (O96017 whole entry, the tested form may be a part): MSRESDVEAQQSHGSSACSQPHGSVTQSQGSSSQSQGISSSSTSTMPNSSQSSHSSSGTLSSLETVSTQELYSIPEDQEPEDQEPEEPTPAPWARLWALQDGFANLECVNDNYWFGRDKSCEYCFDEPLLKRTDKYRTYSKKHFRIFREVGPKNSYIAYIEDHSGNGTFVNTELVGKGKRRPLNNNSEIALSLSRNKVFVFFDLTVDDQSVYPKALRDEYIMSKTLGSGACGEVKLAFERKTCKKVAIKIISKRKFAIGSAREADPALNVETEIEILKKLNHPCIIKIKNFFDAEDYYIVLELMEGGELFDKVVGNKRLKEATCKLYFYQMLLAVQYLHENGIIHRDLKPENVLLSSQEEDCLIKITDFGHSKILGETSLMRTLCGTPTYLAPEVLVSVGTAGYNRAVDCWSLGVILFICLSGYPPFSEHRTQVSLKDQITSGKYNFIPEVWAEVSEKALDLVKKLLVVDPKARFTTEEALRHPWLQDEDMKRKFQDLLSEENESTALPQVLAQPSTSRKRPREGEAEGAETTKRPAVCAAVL

[14] = molecular target: Ribosomal protein S6 kinase alpha-6 (Homo sapiens) (UniProt Q9UK32); experiment: Inhibition of C-terminal kinase domain RSK4 (unknown origin) assessed as remaining activity at 1 uM by Kinome scan method relative to control; procedure, shortened: as §1
Ribosomal protein S6 kinase alpha-6 (Homo sapiens), sequence (Q9UK32 whole entry, the tested form may be a part): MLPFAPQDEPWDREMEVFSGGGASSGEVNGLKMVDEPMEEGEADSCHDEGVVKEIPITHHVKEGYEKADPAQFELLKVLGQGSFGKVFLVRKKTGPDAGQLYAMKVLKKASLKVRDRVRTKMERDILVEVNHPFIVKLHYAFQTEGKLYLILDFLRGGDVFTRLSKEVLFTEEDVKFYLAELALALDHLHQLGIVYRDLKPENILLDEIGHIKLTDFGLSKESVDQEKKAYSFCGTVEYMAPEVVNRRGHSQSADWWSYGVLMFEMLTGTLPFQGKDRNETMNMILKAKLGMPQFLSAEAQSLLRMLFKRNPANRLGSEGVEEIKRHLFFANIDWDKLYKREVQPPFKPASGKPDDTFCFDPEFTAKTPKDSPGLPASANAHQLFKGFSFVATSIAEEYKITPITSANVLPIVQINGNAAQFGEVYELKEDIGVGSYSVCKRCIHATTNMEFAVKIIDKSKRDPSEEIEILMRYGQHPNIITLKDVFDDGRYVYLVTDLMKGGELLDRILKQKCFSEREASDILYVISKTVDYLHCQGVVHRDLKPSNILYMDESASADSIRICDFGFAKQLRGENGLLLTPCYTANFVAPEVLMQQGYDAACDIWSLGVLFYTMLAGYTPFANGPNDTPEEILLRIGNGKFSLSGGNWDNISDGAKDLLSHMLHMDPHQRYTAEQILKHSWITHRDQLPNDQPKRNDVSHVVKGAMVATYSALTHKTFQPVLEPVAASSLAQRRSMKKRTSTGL

[15] = molecular target: Serine/threonine-protein kinase Nek2 (Homo sapiens) (UniProt P51955); experiment: Inhibition of NEK2 (unknown origin) assessed as remaining activity at 1 uM by Kinome scan method relative to control
[16] = molecular target: Non-receptor tyrosine-protein kinase TYK2 (Homo sapiens, UniProt P29597); experiment: Inhibition of TYK2 JH1 domain (unknown origin) assessed as remaining activity at 1 uM by Kinome scan method relative to control
[17] = molecular target: Serine/threonine-protein kinase WNK3 (Homo sapiens) (UniProt Q9BYP7); experiment: Inhibition of WNK3 (unknown origin) assessed as remaining activity at 1 uM by Kinome scan method relative to control
[18] = molecular target: Interferon-induced, double-stranded RNA-activated protein kinase (Homo sapiens) (UniProt P19525); experiment: Inhibition of PRKR (unknown origin) assessed as remaining activity at 1 uM by Kinome scan method relative to control
[19] = system: Mast/stem cell growth factor receptor Kit (Homo sapiens), P10721 [V559D]; experiment: Inhibition of KIT V559D mutant (unknown origin) assessed as remaining activity at 1 uM by Kinome scan method relative to control
Mast/stem cell growth factor receptor Kit (Homo sapiens), P10721 [V559D], sequence (P10721 whole entry V559D): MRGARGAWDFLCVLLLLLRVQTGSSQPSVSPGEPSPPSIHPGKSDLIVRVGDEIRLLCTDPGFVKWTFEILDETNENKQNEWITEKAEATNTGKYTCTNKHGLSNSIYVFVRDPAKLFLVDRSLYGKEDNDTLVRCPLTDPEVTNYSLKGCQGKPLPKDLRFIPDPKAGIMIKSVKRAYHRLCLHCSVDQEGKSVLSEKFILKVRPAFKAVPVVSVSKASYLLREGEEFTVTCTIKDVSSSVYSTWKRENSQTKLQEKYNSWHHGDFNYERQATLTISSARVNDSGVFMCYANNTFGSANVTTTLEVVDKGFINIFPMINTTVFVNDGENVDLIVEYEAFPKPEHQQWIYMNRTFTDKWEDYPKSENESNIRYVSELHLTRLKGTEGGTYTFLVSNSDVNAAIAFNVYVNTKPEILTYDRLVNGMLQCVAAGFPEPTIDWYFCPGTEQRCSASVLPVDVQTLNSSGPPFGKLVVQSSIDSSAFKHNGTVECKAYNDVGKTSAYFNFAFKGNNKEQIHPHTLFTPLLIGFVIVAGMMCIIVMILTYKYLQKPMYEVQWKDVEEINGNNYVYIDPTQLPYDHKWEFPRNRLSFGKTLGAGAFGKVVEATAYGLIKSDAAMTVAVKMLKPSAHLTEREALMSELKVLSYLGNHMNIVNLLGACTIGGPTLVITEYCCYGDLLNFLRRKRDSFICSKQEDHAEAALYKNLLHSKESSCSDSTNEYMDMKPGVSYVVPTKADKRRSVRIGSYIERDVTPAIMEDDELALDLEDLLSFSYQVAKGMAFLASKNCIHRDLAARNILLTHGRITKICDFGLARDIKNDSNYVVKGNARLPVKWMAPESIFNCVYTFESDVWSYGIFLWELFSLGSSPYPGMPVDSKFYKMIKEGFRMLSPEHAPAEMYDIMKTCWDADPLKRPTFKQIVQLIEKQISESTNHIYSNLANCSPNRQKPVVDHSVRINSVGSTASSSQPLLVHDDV

[20] = molecular target: Inhibitor of nuclear factor kappa-B kinase subunit epsilon (Homo sapiens) (UniProt Q14164); experiment: Inhibition of IKK-epsilon (unknown origin) assessed as remaining activity at 1 uM by Kinome scan method relative to control
Mus musculus = experiment: Anti-colitis activity against DSS-induced mouse assessed as suppression in disease activity index at 1 mg/kg, ip administrated daily for over 1 to 21 days; type: functional, organism-based; details: time 1-21 day
Procedure, shortened: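 Colitis was induced in wild-type mice with DSS on days 1–7, with vehicle or 1 mg/kg daily (n = 12 per group). Disease activity index (diarrhea, rectal bleeding) was scored daily over days 1–21. Student's t test at each time point.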

[21] = molecular target: STE20/SPS1-related proline-alanine-rich protein kinase (Homo sapiens) (UniProt Q9UEW8); experiment: Inhibition of STK39 (unknown origin) assessed as remaining activity at 1 uM by Kinome scan method relative to control
[22] = molecular target: Tyrosine-protein kinase Lyn (Homo sapiens) (UniProt P07948); experiment: Inhibition of LYN (unknown origin) assessed as remaining activity at 1 uM by Kinome scan method relative to control

## CN1C(=O)c2sccc2N(C)c2nc(Nc3ccc(S(N)(=O)=O)cc3)ncc21
[1]
  Activity: 100%
[2]
  Activity: 100%
[3]
  Activity: 94%
RAW264.7
  inhibition: Active
[4]
  Activity: 92%
[5]
  Activity: 100%
[6]
  Activity: 100%
[7]
  Activity: 37%
[8]
  Activity: 84%
[9]
  Activity: 100%
[10]
  Activity: 73%
[11]
  Activity: 66%
[12]
  Activity: 15%
[13]
  Activity: 100%
[14]
  Activity: 93%
[15]
  Activity: 59%
[16]
  Activity: 2.7%
[17]
  Activity: 71%
[18]
  Activity: 100%
[19]
  Activity: 97%
[20]
  Activity: 86%
Mus musculus
  Activity: Active
[21]
  Activity: 86%
[22]
  Activity: 100%
